Among the data in the array DNA melting data of Ke et al. (doi:10.1101/2024.01.08.574731) are folding enthalpy and Tm values, retold here.

Data set [1] is described as follows: folding enthalpy; higher = less favourable; fluorescence melt of hairpins on a sequencing array, two-state fit. The note with it: sodium 0.088 M. The essentials: (§1)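 With Cy3 and quencher oligos annealed, library hairpins on a sequenced MiSeq flow cell were imaged for Cy3 fluorescence in 50 mM Na-HEPES pH 8.0, 25 mM NaCl, in 2.5 °C steps up to 60 °C. Melting temperature and folding enthalpy were derived from bootstrapped two-state fits of signals normalised to pre-quench Cy3 and to control constructs. Four replicates were combined by inverse variance, with fitted temperatures raised by 9.35 °C to match UV melts.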

Data set [2] can be described thus: melting temperature; fluorescence melt of hairpins on a sequencing array, two-state fit, raised by 9.35 °C to match UV melts. The note with it: sodium 0.088 M. The method in brief: as §1

Consider GCACTGCGAAAGCCGGGC ((.(.((....)).).)), for which the folding enthalpy in data set [1] is -22.7 kcal/mol. The Tm in data set [2] stood at 57.1 °C.
Taken in the same sequence, the figures for GCACTGCGAAAGCGGAGC ((.(.((....)).).)) were -19.8 kcal/mol and 49.9 °C.
For GCACTGCGAAAGCGGGGC ((.(.((....)).).)), in that order: -33.5 kcal/mol and 67.2 °C.
For GCACTGCGAAAGCTATGC (((..((....))..))), in that order: -16.7 kcal/mol and 40.3 °C.
Consider GCACTGCGAAAGCTCTGC (((..((....))..))), for which, in data set [1], the folding enthalpy was -17.4 kcal/mol. In addition, in data set [2], the Tm amounted to 35.8 °C.
Consider GCACTGCGAAAGCTTTGC (((..((....))..))), for which the folding enthalpy in data set [1] is -24.5 kcal/mol. In addition, the Tm in data set [2] came to 42.9 °C.
With GCACTGGGAAACCAGCGC ((.((((....)))).)), the folding enthalpy in data set [1] is -40.7 kcal/mol. Besides, the Tm in data set [2] was 51.9 °C.
Taken in the same sequence, the figures for GCACTTCCGAAAGGATGC (((..(((....)))))) were -17.7 kcal/mol and 37.9 °C.
Taken in the same sequence, the figures for GCAGAAGGAAACCTCTGC (((((.(....).))))) were -28.2 kcal/mol and 45.2 °C.
Taken in the same sequence, the figures for GCAGACCGAAAGGTTGC (((.(((....)))))) were -28.9 kcal/mol and 53.5 °C.
In the case of GCAGACGAAAGTCATGC ((((((....))).))), in data set [1], the folding enthalpy was -24.1 kcal/mol. Moreover, the Tm in data set [2] was determined as 51 °C.
For GCAGACGAAAGTCCCTGC ((((((....)))..))), in that order: -14.8 kcal/mol and 32.9 °C.
In the case of GCAGACGAAAGTCGGTGC ((((((....)))..))), the folding enthalpy in data set [1] was -19.3 kcal/mol. Also, in data set [2], the Tm came to 50.2 °C.
Take GCAGACGAAAGTCGTGC ((((((....))).))): the folding enthalpy in data set [1] is -24.1 kcal/mol. Besides, the Tm in data set [2] is 54.1 °C.
With GCAGACGAAAGTCGTTGC ((((((....)))..))), the folding enthalpy in data set [1] is -14.1 kcal/mol. The Tm in data set [2] is 50.5 °C.
Take GCAGACGAAAGTCTATGC ((((((....)))..))): in data set [1], the folding enthalpy is -14.9 kcal/mol. Moreover, the Tm in data set [2] is 45.8 °C.
Regarding GCAGACGAAAGTCTGTGC ((((((....)))..))), the folding enthalpy in data set [1] is -22.2 kcal/mol. Also, in data set [2], the Tm is 61.3 °C.
GCAGAGACGAAAGTCTGC (((..(((....)))))): the folding enthalpy in data set [1] was -19.6 kcal/mol. Moreover, the Tm in data set [2] is 51.7 °C.
With GCAGAGCGAAAGCAGTGC (((..((....))..))), the folding enthalpy in data set [1] was -15.1 kcal/mol. For the same sequence, the Tm in data set [2] is 45.8 °C.
For GCAGAGCGAAAGCCCAGC ((.(.((....)).).)), in that order: -12.2 kcal/mol and 33 °C.
With GCAGAGCGAAAGCCTTGC (((..((....))..))), the folding enthalpy in data set [1] is -14.5 kcal/mol. The Tm in data set [2] stood at 43.5 °C.
On to GCAGAGCGAAAGCGCAGC ((.(.((....)).).)), for which the folding enthalpy in data set [1] was -19.6 kcal/mol. Moreover, in data set [2], the Tm was 59.6 °C.
For GCAGAGCGAAAGCGCCGC ((.(.((....)).).)), in that order: -28.2 kcal/mol and 64 °C.
GCAGAGCGAAAGCGGTGC (((..((....))..))): the folding enthalpy in data set [1] is -23.7 kcal/mol. The Tm in data set [2] came to 63.5 °C.
As for GCAGAGCGAAAGCTTCGC ((..(((....)))..)), the folding enthalpy in data set [1] was -17.2 kcal/mol. In addition, the Tm in data set [2] turned out to be 44.8 °C.
For GCAGAGGAAACTCTGC ((((((....)))))), in that order: -35.2 kcal/mol and 65.8 °C.
Taken in the same sequence, the figures for GCAGATCCGAAAGGATGC (((..(((....)))))) were -16.3 kcal/mol and 45.2 °C.
GCAGATCGAAAGATTTGC (((.(((....))).))): the folding enthalpy in data set [1] was -43.6 kcal/mol. The Tm in data set [2] is 52.1 °C.
Taken in the same sequence, the figures for GCAGATGGAAACACCTGC ((((.((....)).)))) were -28.9 kcal/mol and 44.2 °C.
For GCAGATTCGAAAGAATGC (((..(((....)))))), in that order: -13.9 kcal/mol and 36.3 °C.
Taken in the same sequence, the figures for GCAGCCGAAAGGCAATGC ((((((....)))..))) were -17 kcal/mol and 52.1 °C.
Turning to GCAGCCGAAAGGCAGTGC ((((((....)))..))), the folding enthalpy in data set [1] is -17.4 kcal/mol. In addition, the Tm in data set [2] is 50.6 °C.
Taken in the same sequence, the figures for GCAGCCGAAAGGCCATGC ((((((....)))..))) were -13.9 kcal/mol and 40.3 °C.
For GCAGCCGAAAGGCTCTGC ((((((....)))..))), the folding enthalpy in data set [1] was -12.2 kcal/mol. In addition, the Tm in data set [2] came out at 46.3 °C.
Taken in the same sequence, the figures for GCAGCCGGAAACAGCTGC (((((.(....).))))) were -40.9 kcal/mol and 55.7 °C.
For GCAGCCGGAAACGACTGC ((((.((....)).)))), in that order: -43.5 kcal/mol and 56.6 °C.
Taken in the same sequence, the figures for GCAGCCGGAAACGGCTAC (.(((((....))))).) were -11.3 kcal/mol and 45.9 °C.
With GCAGCCTCGAAAGAGTGC (((..(((....)))))), in data set [1], the folding enthalpy was -15.5 kcal/mol. The Tm in data set [2] amounted to 37 °C.
For the sequence GCAGCGCGAAAGCAATGC (((..((....))..))), the folding enthalpy in data set [1] is -25.3 kcal/mol. Further, the Tm in data set [2] was determined as 54.9 °C.
For GCAGCGCGAAAGCACCGC ((.(.((....)).).)), in that order: -21.5 kcal/mol and 41.3 °C.
For GCAGCGCGAAAGCCTTGC (((..((....))..))), the folding enthalpy in data set [1] is -12.4 kcal/mol. Moreover, the Tm in data set [2] amounted to 40 °C.
For GCAGCGCGAAAGCGAAGC ((..(((....)))..)), in that order: -18.7 kcal/mol and 57.5 °C.
Taken in the same sequence, the figures for GCAGCGCGAAAGCTCGGC ((.(.((....)).).)) were -20.9 kcal/mol and 42.9 °C.
Regarding GCAGCGGGAAACCACTGC ((((.((....)).)))), the folding enthalpy in data set [1] was -43.3 kcal/mol. Also, the Tm in data set [2] amounted to 52.2 °C.
Consider GCAGCGGGAAACCGCCGC ((.((((....)))).)), for which, in data set [1], the folding enthalpy was -18.6 kcal/mol. In data set [2], the Tm is 55.2 °C.
Taken in the same sequence, the figures for GCAGCTCGAAAGAGTGC (((.(((....)))))) were -30 kcal/mol and 51.4 °C.
Take GCAGCTGGAAACGGCTGC (((((.(....).))))): in data set [1], the folding enthalpy is -46.1 kcal/mol. For the same sequence, in data set [2], the Tm was 60.2 °C.
As for GCAGCTGGAAACGGTTGC (((.(.(....).).))), the folding enthalpy in data set [1] was -29.1 kcal/mol. The Tm in data set [2] worked out at 41.1 °C.
As for GCAGGAGCGAAAGCTTGC (((..(((....)))))), in data set [1], the folding enthalpy was -16.5 kcal/mol. In addition, the Tm in data set [2] is 44.2 °C.
Taken in the same sequence, the figures for GCAGGAGGAAACTCCTAC (.(((((....))))).) were -15.2 kcal/mol and 37.8 °C.
On to GCAGGAGGAAACTCTTGC (((.(((....))).))), for which, in data set [1], the folding enthalpy is -34.8 kcal/mol. For the same sequence, the Tm in data set [2] amounted to 46.7 °C.
Regarding GCAGGCCGAAAGGCTTGC (((.(((....))).))), the folding enthalpy in data set [1] was -29.2 kcal/mol. Moreover, the Tm in data set [2] was 69.1 °C.
Take GCAGGCGAAAGCCATGC ((((((....))).))): the folding enthalpy in data set [1] was -19.9 kcal/mol. Besides, the Tm in data set [2] was determined as 61 °C.
Take GCAGGCGAAAGCCGCTGC ((((((....)))..))): in data set [1], the folding enthalpy was -14.8 kcal/mol. The Tm in data set [2] was 68 °C.
In the case of GCAGGCGAAAGCCTTTGC ((((((....)))..))), the folding enthalpy in data set [1] is -11 kcal/mol. In addition, the Tm in data set [2] came to 41 °C.
For GCAGGGCGAAAGCCTTGC (((.(((....))).))), the folding enthalpy in data set [1] was -40.3 kcal/mol. Moreover, the Tm in data set [2] was determined as 61.2 °C.
Taken in the same sequence, the figures for GCAGGGCGAAAGCTATGC (((..((....))..))) were -20.4 kcal/mol and 54.1 °C.
As to GCAGGGCGAAAGCTCCGC ((.(.((....)).).)), in data set [1], the folding enthalpy was -17.6 kcal/mol. For the same sequence, the Tm in data set [2] was 49.5 °C.
As to GCAGGGCGAAAGCTGTGC (((..((....))..))), the folding enthalpy in data set [1] is -21.7 kcal/mol. The Tm in data set [2] is 52.2 °C.
With GCAGGTCGAAAGACATGC (((.(((....))).))), in data set [1], the folding enthalpy was -40.4 kcal/mol. In addition, the Tm in data set [2] is 64.2 °C.
For GCAGGTCGAAAGACGTGC (((.(((....))).))), the folding enthalpy in data set [1] was -42.9 kcal/mol. For the same sequence, in data set [2], the Tm was found to be 62.8 °C.
Take GCAGGTTCGAAAGAATGC (((..(((....)))))): the folding enthalpy in data set [1] was -11.1 kcal/mol. Also, the Tm in data set [2] was 30.9 °C.
For GCAGTACGAAAGTAGTGC (((.(((....))).))), in that order: -47 kcal/mol and 57.6 °C.
For GCAGTACGAAAGTATGC (((.(((....)))))), in that order: -31.3 kcal/mol and 48.4 °C.
With GCAGTAGGAAACTGTTGC (((..((....))..))), the folding enthalpy in data set [1] is -18.3 kcal/mol. In addition, the Tm in data set [2] was 32.2 °C.
For the sequence GCAGTCCCGAAAGGGTGC (((..(((....)))))), the folding enthalpy in data set [1] is -15.3 kcal/mol. Also, in data set [2], the Tm came out at 43.5 °C.
For GCAGTCCGAAAGGATGC (((.(((....)))))), in that order: -32.1 kcal/mol and 52.3 °C.
Taken in the same sequence, the figures for GCAGTCGAAAGACCATGC ((((((....)))..))) were -16.2 kcal/mol and 35.1 °C.
In the case of GCAGTCGAAAGACCCTGC ((((((....)))..))), the folding enthalpy in data set [1] is -17.3 kcal/mol. The Tm in data set [2] is 33 °C.
Taken in the same sequence, the figures for GCAGTCGAAAGACCTGC ((((((....))).))) were -29.9 kcal/mol and 51.2 °C.
Taken in the same sequence, the figures for GCAGTCGAAAGACGGTGC ((((((....)))..))) were -19 kcal/mol and 48.5 °C.
As for GCAGTCGAAAGACGTGC ((((((....))).))), in data set [1], the folding enthalpy was -17.4 kcal/mol. Further, in data set [2], the Tm was found to be 51.8 °C.
Taken in the same sequence, the figures for GCAGTCGAAAGACGTTGC ((((((....)))..))) were -17 kcal/mol and 45.9 °C.
